pIC50: −log10 of the molar value. Converted amounts (≈) assume the structure as drawn.
How the values were obtained:
Mus musculus [1] = assay: Antibacterial activity against Escherichia coli infected in cyclophosphamide treated neutropenic CD1 mouse septicemia model assessed as mouse survival at 1.5 mg/kg, iv dosed at 1 hr post infection followed by redosing at 5 hrs post infection measured at 96 hrs post infection relative to control; format: functional
Outline: (§1)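 Female CD-1 mice were made neutropenic with cyclophosphamide ip, 150 mg/kg on day −4 and 100 mg/kg on day −1. […] Compound was given iv in 3% DMSO/saline at 1 and 5 h postinfection, n = 6 per group. Percent survival was scored at 96 h postinfection.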

Mus musculus [2] = assay: AUC (0 to 24 hrs) in CD1 mouse plasma at 3 mg/kg, iv by LC-MS/MS analysis; format: ADME, organism-based; parameters: time < 24 hr, dose 3 mg/kg, route intravenous; conditions: in vivo
Outline: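 CD-1 mice given a single 3 mg/kg iv dose (n = 3) in 3% DMSO/saline; plasma exposure measured.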

Mus musculus [3] = assay: Antibacterial activity against Escherichia coli infected in cyclophosphamide treated neutropenic CD1 mouse septicemia model assessed as mouse survival at 3 mg/kg, iv dosed at 1 hr post infection followed by redosing at 5 hrs post infection measured at 96 hrs post infection relative to control; format: functional; outline: as §1
[4] = Fraction unbound in mouse plasma at 1 uM by equilibrium dialysis method; format: ADME, cell-free
Acinetobacter baumannii [5] = assay: Antibacterial activity against fluoroquinolone resistant Acinetobacter baumannii isolate MMX2240 by CLSI M100-S17 protocol based method; format: functional
Acinetobacter baumannii [6] = assay: Bactericidal activity against wild type Acinetobacter baumannii ATCC BAA-747 assessed as reduction of bacterial load after 24 hrs by time kill assay; format: functional, organism-based
Escherichia coli [7] = assay: Antibacterial activity against wild type Escherichia coli ATCC 25922 by CLSI M100-S17 protocol based method; format: functional
Acinetobacter baumannii [8] = assay: Bactericidal activity against wild type Acinetobacter baumannii ATCC BAA-747 assessed as reduction of bacterial load at 0.25 to 4 times MIC after 2 hrs by time kill assay; format: functional
Klebsiella pneumoniae = assay: Antibacterial activity against wild type Klebsiella pneumoniae ATCC 35657 by CLSI M100-S17 protocol based method; format: functional
Escherichia coli [9] = assay: Antibacterial activity against wild type Escherichia coli ATCC 25922 in presence of HSA by CLSI M100-S17 protocol based method; format: functional
Escherichia coli [10] = assay: Antibacterial activity against fluoroquinolone resistant Escherichia coli SKM18 by CLSI M100-S17 protocol based method; format: functional
Escherichia coli [11] = assay: Bactericidal activity against wild type Escherichia coli ATCC 25922 assessed as reduction of bacterial load at 0.25 to 8 times MIC after 2 hrs by time kill assay; format: functional
Escherichia coli [12] = assay: Antibacterial activity against quinolone resistance Escherichia coli isolate ELZ4251 harboring gyrA/parC mutant by CLSI M100-S17 protocol based method; format: functional
Escherichia coli [13] = assay: Bactericidal activity against wild type Escherichia coli ATCC 25922 assessed as reduction of bacterial load after 24 hrs by time kill assay; format: functional, organism-based
Acinetobacter baumannii [14] = assay: Antibacterial activity against wild type Acinetobacter baumannii ATCC BAA-747 by CLSI M100-S17 protocol based method; format: functional
Escherichia coli [15] = assay: Antibacterial activity against aminoglycoside resistant Escherichia coli by broth microdilution method; format: functional; conditions: Escherichia coli
Outline: (§2)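 MICs were determined by CLSI broth methods, except that organisms were grown in brain–heart–infusion medium. The panel comprised wild-type and resistant E. coli and A. baumannii strains, including 12 strains whose details are given by reference.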

Acinetobacter baumannii [16] = assay: Antibacterial activity against wild type Acinetobacter baumannii by broth microdilution method; format: functional; outline: as §2
Escherichia coli [17] = assay: Antibacterial activity against Escherichia coli infected in cyclophosphamide treated neutropenic CD1 mouse septicemia model assessed as mouse survival at 20 mg/kg, iv dosed at 1 hr post infection followed by redosing at 5 hrs post infection measured at 96 hrs post infection relative to control; format: functional; outline: as §1
Acinetobacter baumannii [18] = assay: Antibacterial activity against beta-lactam resistant Acinetobacter baumannii by broth microdilution method; format: functional; conditions: Acinetobacter baumannii; outline: as §2
Acinetobacter baumannii [19] = assay: Antibacterial activity against carbapenem resistant Acinetobacter baumannii by broth microdilution method; format: functional; conditions: Acinetobacter baumannii; outline: as §2
Escherichia coli [20] = assay: Antibacterial activity against beta-lactam resistant Escherichia coli by broth microdilution method; format: functional; conditions: Escherichia coli; outline: as §2
Escherichia coli [21] = assay: Antibacterial activity against Escherichia coli SKM11 by CLSI M100-S17 protocol based method; format: functional
Acinetobacter baumannii [22] = assay: Antibacterial activity against quinolone resistant Acinetobacter baumannii by broth microdilution method; format: functional; conditions: Acinetobacter baumannii; outline: as §2
[23] = Inhibition of His tagged Escherichia coli ATCC 25922 DNA gyrase A expressed in Escherichia coli BL21 (DE3) pLysS cells assessed as reduction in enzyme-mediated supercoiling of relaxed plasmid DNA pNO1 after 30 mins in presence of biotinylated TFO1 by fluorescence assay
DNA gyrase subunit A = DNA gyrase subunit A (Escherichia coli K-12, UniProt P0AES4); assay: Inhibition of His tagged Escherichia coli ATCC 25922 DNA gyrase A SD-LY mutant expressed in Escherichia coli BL21 (DE3) pLysS cells assessed as reduction in enzyme-mediated supercoiling of relaxed plasmid DNA pNO1 after 30 mins in presence of biotinylated TFO1 by fluorescence assay
Sequence of DNA gyrase subunit A (P0AES4 2-875 limits assumed): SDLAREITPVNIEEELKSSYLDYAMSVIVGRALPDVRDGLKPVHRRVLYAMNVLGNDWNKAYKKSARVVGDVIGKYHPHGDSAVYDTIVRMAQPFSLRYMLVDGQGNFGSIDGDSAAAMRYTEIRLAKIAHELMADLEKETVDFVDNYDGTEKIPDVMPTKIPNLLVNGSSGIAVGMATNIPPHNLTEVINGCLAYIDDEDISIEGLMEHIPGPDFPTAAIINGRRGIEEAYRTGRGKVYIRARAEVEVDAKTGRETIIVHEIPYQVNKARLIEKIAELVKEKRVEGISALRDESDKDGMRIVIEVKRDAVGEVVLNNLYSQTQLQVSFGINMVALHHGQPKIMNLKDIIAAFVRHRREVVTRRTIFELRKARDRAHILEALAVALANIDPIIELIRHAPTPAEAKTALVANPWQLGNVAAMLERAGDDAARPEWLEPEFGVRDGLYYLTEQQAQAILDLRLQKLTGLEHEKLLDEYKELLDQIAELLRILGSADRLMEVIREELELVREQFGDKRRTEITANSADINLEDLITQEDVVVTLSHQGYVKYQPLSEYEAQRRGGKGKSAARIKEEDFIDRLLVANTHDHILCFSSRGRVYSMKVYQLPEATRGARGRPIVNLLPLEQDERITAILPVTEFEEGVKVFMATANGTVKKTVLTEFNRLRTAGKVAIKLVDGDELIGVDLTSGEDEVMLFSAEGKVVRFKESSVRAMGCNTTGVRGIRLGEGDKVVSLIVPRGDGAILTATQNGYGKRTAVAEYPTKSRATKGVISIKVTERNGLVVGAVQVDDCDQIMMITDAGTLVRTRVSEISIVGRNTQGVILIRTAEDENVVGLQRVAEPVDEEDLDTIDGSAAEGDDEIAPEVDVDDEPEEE

Acinetobacter baumannii [24] = assay: Antibacterial activity against aminoglycoside resistant Acinetobacter baumannii by broth microdilution method; format: functional; conditions: Acinetobacter baumannii; outline: as §2
Escherichia coli [25] = assay: Antibacterial activity against wild type Escherichia coli 1609 by CLSI M100-S17 protocol based method; format: functional
Escherichia coli [26] = assay: Antibacterial activity against multidrug resistant Escherichia coli by broth microdilution method; format: functional; conditions: Escherichia coli; outline: as §2
Escherichia coli [27] = assay: Antibacterial activity against quinolone resistant Escherichia coli by broth microdilution method; format: functional; conditions: Escherichia coli; outline: as §2
Escherichia coli [28] = assay: Antibacterial activity against wild type Escherichia coli by broth microdilution method; format: functional; outline: as §2
Acinetobacter baumannii [29] = assay: Antibacterial activity against multidrug resistant Acinetobacter baumannii by broth microdilution method; format: functional; conditions: Acinetobacter baumannii; outline: as §2
[30] = Inhibition of Escherichia coli DNA topoisomerase 4 assessed as reduction in decatenation activity using kinetoplast concatenated DNA as substrate after 30 mins by picogreen dye based fluorescence assay

Molecule COc1c(N2C[C@@H]3CCCN[C@@H]3C2)c(F)cc2c(=O)c(C(=O)O)cn(C3CC3)c12 [MOXIFLOXACIN] has a survival at 1.5 mg/kg (Mus musculus [1]) of 83%, an AUC (Mus musculus [2]) of 640 ng·h/mL and a survival at 3 mg/kg (Mus musculus [3]) of 100%. The Fu [4] was 0.8.
With CCc1c(-c2ccc3c(c2)cc(CN2CCC2)n3C)[nH]c(=O)c(C(=O)O)c1O the MIC (Acinetobacter baumannii [5]) was 6.3 µg/mL (≈ 16.5 µM), the Activity (Acinetobacter baumannii [6]) was “Dose-dependent effect” and the MIC (Escherichia coli [7]) was 0.39 µg/mL (≈ 1.02 µM). The Activity (Acinetobacter baumannii [8]) was 2 log10CFU, the MIC (Klebsiella pneumoniae) was 0.78 µg/mL (≈ 2.04 µM) and the MIC (Escherichia coli [9]) was 1.6 µg/mL. The MIC (Escherichia coli [10]) was 1.6 µg/mL (≈ 4.19 µM), the Activity (Escherichia coli [11]) was 3 log10CFU and the MIC (Escherichia coli [12]) was 1.6 µg/mL (≈ 4.19 µM). For the same molecule, the Activity (Escherichia coli [13]) was “Dose-dependent effect” and the MIC (Acinetobacter baumannii [14]) was 0.39 µg/mL (≈ 1.02 µM).
Molecule CCNCc1cc2cc3c(cc2n1C)CCCc1c-3[nH]c(=O)c(C(=O)O)c1O has an MIC50 (Escherichia coli [15]) of 1 µg/mL (≈ 2.62 µM), an MIC90 (Escherichia coli [15]) of 1 µg/mL (≈ 2.62 µM) and an MIC (Escherichia coli [15]; read-out: MIC) of 0.25 to 1 µg/mL (≈ 0.655 to 2.62 µM). The MIC50 (Acinetobacter baumannii [16]) was 2 µg/mL (≈ 5.24 µM), the MIC90 (Acinetobacter baumannii [16]) was 16 µg/mL (≈ 41.9 µM) and the survival at 20 mg/kg (Escherichia coli [17]) was 83%. It also gave an MIC50 (Acinetobacter baumannii [18]) of 2 µg/mL (≈ 5.24 µM), an MIC90 (Acinetobacter baumannii [18]) of 16 µg/mL (≈ 41.9 µM) and an MIC (Acinetobacter baumannii [18]; read-out: MIC) of 0.25 to 32 µg/mL (≈ 0.655 to 83.9 µM). The MIC (Acinetobacter baumannii [5]) was 1.6 µg/mL (≈ 4.19 µM), the MIC50 (Acinetobacter baumannii [19]) was 2 µg/mL (≈ 5.24 µM) and the MIC90 (Acinetobacter baumannii [19]) was 16 µg/mL (≈ 41.9 µM). It also gave an MIC (Acinetobacter baumannii [19]; read-out: MIC) of 0.25 to 32 µg/mL (≈ 0.655 to 83.9 µM), an MIC50 (Escherichia coli [20]) of 1 µg/mL (≈ 2.62 µM) and an MIC90 (Escherichia coli [20]) of 1 µg/mL (≈ 2.62 µM). For the same molecule, the MIC (Escherichia coli [20]; read-out: MIC) was 0.25 to 1 µg/mL (≈ 0.655 to 2.62 µM), the MIC (Escherichia coli [21]) was 1.6 µg/mL (≈ 4.19 µM) and the MIC (Escherichia coli [7]) was 0.39 µg/mL (≈ 1.02 µM). For the same molecule, the MIC50 (Acinetobacter baumannii [22]) was 2 µg/mL (≈ 5.24 µM), the MIC90 (Acinetobacter baumannii [22]) was 16 µg/mL (≈ 41.9 µM) and the MIC (Acinetobacter baumannii [22]; read-out: MIC) was 0.25 to 32 µg/mL (≈ 0.655 to 83.9 µM). The pIC50 [23] was 7.00 to 7.25, the pIC50 (DNA gyrase subunit A) was 6.12 and the MIC50 (Acinetobacter baumannii [24]) was 2 µg/mL (≈ 5.24 µM). It also gave an MIC90 (Acinetobacter baumannii [24]) of 16 µg/mL (≈ 41.9 µM), an MIC (Acinetobacter baumannii [24]; read-out: MIC) of 0.25 to 32 µg/mL (≈ 0.655 to 83.9 µM) and an MIC (Klebsiella pneumoniae) of 0.78 µg/mL (≈ 2.04 µM). For the same molecule, the MIC (Escherichia coli [9]) was 6.3 µg/mL, the MIC (Escherichia coli [25]) was 1.6 µg/mL (≈ 4.19 µM) and the MIC50 (Escherichia coli [26]) was 1 µg/mL (≈ 2.62 µM). The MIC90 (Escherichia coli [26]) was 1 µg/mL (≈ 2.62 µM), the MIC (Escherichia coli [26]; read-out: MIC) was 0.25 to 1 µg/mL (≈ 0.655 to 2.62 µM) and the MIC (Escherichia coli [10]) was 0.39 µg/mL (≈ 1.02 µM). For the same molecule, the MIC50 (Escherichia coli [27]) was 1 µg/mL (≈ 2.62 µM), the MIC90 (Escherichia coli [27]) was 1 µg/mL (≈ 2.62 µM) and the MIC (Escherichia coli [27]; read-out: MIC) was 0.25 to 1 µg/mL (≈ 0.655 to 2.62 µM). The MIC50 (Escherichia coli [28]) was 1 µg/mL (≈ 2.62 µM), the MIC90 (Escherichia coli [28]) was 1 µg/mL (≈ 2.62 µM) and the MIC50 (Acinetobacter baumannii [29]) was 2 µg/mL (≈ 5.24 µM). It also gave an MIC90 (Acinetobacter baumannii [29]) of 16 µg/mL (≈ 41.9 µM), an MIC (Acinetobacter baumannii [29]; read-out: MIC) of 0.25 to 32 µg/mL (≈ 0.655 to 83.9 µM) and an MIC (Escherichia coli [12]) of 1.6 µg/mL (≈ 4.19 µM). The pIC50 [30] was 5.54, the MIC (Acinetobacter baumannii [14]) was 0.78 µg/mL (≈ 2.04 µM) and the Fu [4] was 0.17.
